The list is not random: actives were taken first. Their share in the collection is about 8.9%.
Lmaj promast: Leishmania major promastigote growth inhibition, primary screen; Leishmania major promastigotes, resazurin fluorescence viability; inhibition, % at 10 µM; hit rate 9% among 200,000; AID 1063, 2008; in the data active = inhibition above about 50%;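 also: promastigotes grown with compound for 44 hours at 28 °C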
MT stabilize HCS: microtubule stabilizers in HeLa cells, primary screen, imaging, high-content imaging; hit rate 0.83% among 200,000; AID 2205, 2009; HeLa tubulin immunostaining HCS, 24 h; share of cells brighter than vehicle mean+2SD; % tubulin-high responders, % at 10 µM;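 active = plate Z-score above 3 for both tubulin-high and condensed-nucleus cell shares, with cell loss under 80%, at 10 µM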;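 also: anti alpha tubulin signal scored within the nucleus-defined area of each cell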
b-catenin transl: modulators of beta-catenin nuclear translocation, primary screen, imaging, HeLa cells, immunofluorescence, high-content | nuclear translocation activity, % at 5 µM | AID 1665, 2009 | hit rate 0.3% among 190,000;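 active = nuclear translocation activity above 50% at 5 µM, with a well cell count of 50 or more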;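 also: per-cell ratio of nuclear to cytoplasmic median beta-catenin stain intensity; plate controls were DMSO negative control for no effect and GSK-3 inhibitor IX positive control for full effect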
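test system = HeLa cells, endogenous beta-catenin | dosing = single 5 µM dose plus 0.02–20 µM confirmation series | times = compound treatment 24 h, 37°C, 5% CO2 | technique = beta-catenin immunofluorescence imaging with DAPI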
HSV augment: enhancers of HSV replication in host cells, fold increase, host cell viability | HSV replication augmentation in cells | maximum fold increase | hit rate 0.005% among 220,000; in the data active = maximum fold increase above about 1.5; tested in PC3 cells
Dynein transport: inhibitors of GR-EGFP nuclear translocation, primary screen, dynein cargo transport inhibitor project, imaging, high-content, 3617.4 mouse cells | test concentration mostly 20 µM; stimulated with dexamethasone, 1 µM; hits give low values | z-score, hits read low | hit rate 0.47% among 220,000 | AID 1381, 2008;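 active = plate z-score of nuclear minus cytoplasmic receptor signal below a set negative limit, without overly bright fluorescence or cell loss, cut at about -3.5 in these data, passing the limit was not always enough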;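 also: z-score of nuclear minus cytoplasmic ring GR-EGFP intensity difference per well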
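Medium: Induction medium lacking tetracycline, stripped serum | Probe or stimulus: 1.0 µM final dexamethasone stimulus | Schedule: 48 h induction, then 1 h compound, then 30 min agonist, 37 °C | Signal: Automated 10x imaging of fixed Hoechst-stained cells | Evaluation: Per-cell GR-EGFP intensity, nucleus versus surrounding cytoplasmic ring, well-averaged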
The depositor's hits bear a star; i = inactive; . = no result given.

SMILES | Lmaj promast | MT stabilize HCS | b-catenin transl | HSV augment | Dynein transport
COC(=O)c1cc(OC)c(OC)cc1NC(=S)N1CCCCC1 | 89* | 2 | 3 | i | 1.5
Nc1nc2n(n1)C(c1cccc(Br)c1)CC(c1ccccc1)N2 (centres undefined) | 78* | 5 | -2 | i | -1.1
O=C(Nc1ccccc1)OCc1ccccn1 | -6 | 5 | -8 | i | 0.095
c1ccc(CN2CCOCCOCCOCCOCC2)cc1 | . | . | -2 | i | 1.2
COc1ccc(-c2n[nH]c(=S)n2-c2ccc3c(c2)OCCO3)cc1 | -2 | 4 | -2 | i | 0.38
O=C(CN1C(=O)/C(=C\c2ccc(F)cc2)Oc2ccccc21)N1CCN(c2ccccn2)CC1 | -2 | 2 | 1 | i | 0.14
COc1ccc(-n2cc(CNCCc3nc(C)cc(C)n3)c(-c3ccccc3Cl)n2)cc1 | 8 | 3 | -1 | i | -1.6
Cc1ccc(C)c2sc(NC(=O)c3ccc(N4CCCCC4)c([N+](=O)[O-])c3)nc12 | 81* | 2 | 0 | i | 0.31
Cc1oc2c(c1C(=O)O)C(=O)c1ccccc1C2=O | 100* | 3 | 1 | i | 0.078
Cc1ccc(C(=O)Nc2ccccc2Sc2ccccc2)cc1 | 9 | 6 | -1 | . | -0.74
O=C(NCCc1ccncc1)Nc1cccc(Cl)c1 | -3 | 1 | -1 | i | -0.95
CC1CCN(C(=O)c2ccc(SCc3ccccc3F)c([N+](=O)[O-])c2)CC1 | 69* | 2 | -3 | i | 0.56
CCOC(=O)C1CCCN(C(=O)c2ccc(Cn3c(=S)[nH]c4cc(C(=O)OC)ccc4c3=O)cc2)C1 (centres undefined) | 13 | 18* | . | i | 0.42
CCSc1nnc(-c2cccc(S(=O)(=O)N(C)C)c2)n1-c1cc(OC)ccc1OC | -4 | 1 | -4 | i | 0.93
Cn1c(SCC(=O)N/N=C/c2ccc([N+](=O)[O-])s2)nnc1-c1ccc(Cl)cc1 | 100* | 3 | -3 | i | -1.3
Oc1c(C(c2ccccn2)N2CCCCC2)cc(Cl)c2cccnc12 (centres undefined) | 74* | 4 | 2 | i | -1.6
CCn1c(SCC(=O)N/N=C/c2c[nH]c3ccccc23)nnc1-c1ccc(Cl)cc1 | -3 | 12* | 35 | i | 0.26
COc1ccccc1N1CCN(c2nc3c(C)cccn3c(=O)c2C=O)CC1 | -2 | 2 | . | i | -0.47
CCC(C)n1c(SCC(=O)Nc2ccccc2C(F)(F)F)nc2ccsc2c1=O (centres undefined) | 96* | 4 | 1 | i | -0.18
CCOC(=O)c1c(NC(=O)/C=C/C(=O)O)sc(C)c1-c1ccc(C(C)(C)C)cc1 | 100* | 15 | -5 | i | -2.5
COc1cccc(C2CC(c3c(-c4ccccc4)c4cc(Cl)ccc4[nH]c3=O)=NN2S(C)(=O)=O)c1OC (centres undefined) | 100* | 3 | -5 | i | -0.98
O=C(Nc1nc(-c2ccco2)cs1)c1ccccc1 | 3 | 9 | 5 | i | -0.87
COc1cccc(/C=N/Nc2cc(Cl)nc(C)n2)c1O | -1 | . | 0 | i | 1.9
N#Cc1sc2nc(-c3cccs3)cc(-c3ccccc3)c2c1N | 1 | i | . | i | 1.4
CCN(CC)c1ccc(/C=N/NC(=O)Cc2cccs2)c(O)c1 | 98* | 1 | 3 | i | -0.24
SMILES | Lmaj promast | MT stabilize HCS | b-catenin transl | HSV augment | Dynein transport
COc1ccc(C(=O)NCc2ccccc2)cc1S(=O)(=O)N1CCCc2ccccc21 | 61* | 3 | 0 | . | 0.89
CCOCCCNC(=O)/C(C#N)=C/c1ccc([N+](=O)[O-])o1 | 101* | 4 | 0 | i | 5.6
CCCCOC(=O)Oc1ccc2c(=O)c(Oc3cccc(C)c3)coc2c1 | -10 | 2 | 0 | i | -0.41
COc1cccc(C2C3=C(N=c4s/c(=C\c5ccccc5O)c(=O)n42)c2ccccc2CC3)c1OC (centres undefined) | 13 | 2 | 3 | i | 0.74
Nc1nn(-c2ccccc2)c(N)c1N=Nc1ccccc1F | -2 | 26* | 1 | i | 0.41
CCOc1ccc(C(=O)NCc2ccccn2)cc1 | -6 | 3 | 1 | i | 0.11
CC1C/C(=C\c2cccnc2)C(=O)/C(=C/c2cccnc2)C1 (centres undefined) | 100* | 32* | 0 | i | -6.4*
COc1cccc(-c2nc(C=O)cs2)c1 | 17 | 6 | -2 | i | 1.4
Clc1ccc(OCCn2ccnc2)c(Br)c1 | 31 | 2 | . | i | 0.072
COc1ccc(-c2nn(-c3ccccc3)cc2CNC(=O)c2cccc([N+](=O)[O-])c2)cc1 | 52* | 8 | 6 | i | 0.95
CN1CCN(Cc2nc3ccccc3c(=O)n2CC#N)CC1 | -2 | 2 | 2 | i | -0.21
CCOc1ccccc1C(=O)Nc1ccsc1C(=O)OC | -1 | 28* | 57* | i | -0.084
CC(=O)Nc1ccc(OC(=O)c2cccs2)cc1 | -3 | 3 | . | i | 0.22
Cn1c(=O)n(C)c2cc([N+](=O)[O-])c(N3CCN(S(=O)(=O)c4ccc(C(C)(C)C)cc4)CC3)cc21 | 70* | 3 | 1 | i | 1.4
O=C(NCc1ccco1)C1CC(c2cc(C(F)(F)F)cc(C(F)(F)F)c2)=NO1 (centres undefined) | . | . | 92* | i | 0.66
CC1=CC(C)(C)N2C(=O)C3(N=C(N)NC(Nc4ccccc4)=N3)c3cc(C)cc1c32 (centres undefined) | 96* | 3 | 1 | i | 0.98
COc1cc(/C=N\Nc2nc3ccccc3[nH]2)cc(OC)c1OC | 57* | 3 | 7 | i | -0.075
Cn1cnc([N+](=O)[O-])c1Oc1ccc2ccccc2c1 | 81* | 2 | 2 | i | -1.5
CC(=O)NC(=S)Nc1cc(C(=O)O)ccc1Cl | -8 | 2 | -2 | i | -0.6
Oc1ccc[n+](CCCCC[n+]2cccc(O)c2)c1 | . | . | 0 | i | 1.5
CCOC(=O)N1CCC(NCCNC(=O)c2ccccc2)CC1 | 77* | 1 | . | i | 0.11
COc1ccccc1-c1nnn(C/C(N)=N/O)n1 | 72* | 6 | . | i | 1.7
O=C(O)C1CCC(=O)N1C1c2ccccc2Oc2ccccc21 (centres undefined) | -3 | 9 | . | i | -0.67
CN(C)CCCOc1ccc(C(C)(C)c2ccccc2)cc1 | 100* | 2 | 3 | i | 1.4
O=[N+]([O-])c1ccccc1-c1ccc(/C=N/n2cnnc2)o1 | -1 | 1 | 4 | i | 0.0063
C=CCc1ccc(OCCOCCOc2cccc3ccc(C)nc23)c(OC)c1 | -3 | 2 | -2 | i | -0.32
CC(Nc1nc(N2CCNCC2)nc2ccccc12)c1ccccc1 (centres undefined) | 100* | 4 | -1 | i | 0.038

High-throughput results deposited in PubChem by several laboratories.
